This passage reports Activity, IC50 and EC50 results from ChEMBL document CHEMBL1152818, “Structural bioinformatics-based design of selective, irreversible kinase inhibitors” (Science, 2005).

One may read the IC50 as the concentration at which inhibition is half-maximal. One may read the EC50 as the concentration that produces a half-maximal response.

The target in test [1] is Ribosomal protein S6 kinase alpha-5 (Homo sapiens) (UniProt O75582). Description: Inhibition of MSK1-mediated histone H3 Ser10 phosphorylation expressed in serum starved african green monkey COS7 cells by Western blot. The format is cell-based. The settings on record: COS-7. An outline of the steps: (§1)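 COS-7 cells transfected with HA-tagged WT or M498T MSK1. Lysed in Laemmli buffer. Western blots probed for phospho-Ser386 RSK (MSK1 autophosphorylation), HA epitope and phospho-Ser10 histone H3.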
Ribosomal protein S6 kinase alpha-5 (Homo sapiens), sequence (O75582 whole entry, looked up): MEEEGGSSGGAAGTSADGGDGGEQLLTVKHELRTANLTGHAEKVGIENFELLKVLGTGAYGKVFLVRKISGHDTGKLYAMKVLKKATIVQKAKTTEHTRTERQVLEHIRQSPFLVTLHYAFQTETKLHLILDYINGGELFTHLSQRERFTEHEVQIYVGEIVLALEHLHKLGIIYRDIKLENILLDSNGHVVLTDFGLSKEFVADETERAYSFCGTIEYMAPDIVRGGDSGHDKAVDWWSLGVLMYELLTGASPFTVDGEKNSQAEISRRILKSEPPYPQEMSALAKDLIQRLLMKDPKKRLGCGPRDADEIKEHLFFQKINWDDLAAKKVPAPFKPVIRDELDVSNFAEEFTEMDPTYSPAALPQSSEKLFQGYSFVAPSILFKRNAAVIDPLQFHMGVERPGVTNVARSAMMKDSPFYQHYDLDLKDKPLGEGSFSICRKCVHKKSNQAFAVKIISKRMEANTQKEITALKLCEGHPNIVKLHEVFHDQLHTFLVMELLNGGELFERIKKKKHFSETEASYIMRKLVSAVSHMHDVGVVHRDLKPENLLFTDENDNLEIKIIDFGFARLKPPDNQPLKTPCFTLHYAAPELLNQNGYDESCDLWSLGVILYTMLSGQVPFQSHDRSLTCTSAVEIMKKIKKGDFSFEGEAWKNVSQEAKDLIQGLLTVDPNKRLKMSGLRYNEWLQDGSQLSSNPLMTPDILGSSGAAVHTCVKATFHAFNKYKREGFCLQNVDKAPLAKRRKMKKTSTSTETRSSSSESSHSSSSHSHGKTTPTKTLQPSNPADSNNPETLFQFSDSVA

Test [2] deals with NIH3T3. The test is described as follows: Inhibition of PMA-stimulated histone H3 phosphorylation in mouse NIH-3T3 cells at 10 uM by SDS page and Western blot. The format is functional, cell-based.
In test [3] the target is Tyrosine-protein kinase Fyn (Homo sapiens, UniProt P06241, V285C). Description: Inhibition of FYN Val285Cys mutant expressed in Escherichia coli.
Tyrosine-protein kinase Fyn, sequence (P06241 2-537 V285C limits assumed): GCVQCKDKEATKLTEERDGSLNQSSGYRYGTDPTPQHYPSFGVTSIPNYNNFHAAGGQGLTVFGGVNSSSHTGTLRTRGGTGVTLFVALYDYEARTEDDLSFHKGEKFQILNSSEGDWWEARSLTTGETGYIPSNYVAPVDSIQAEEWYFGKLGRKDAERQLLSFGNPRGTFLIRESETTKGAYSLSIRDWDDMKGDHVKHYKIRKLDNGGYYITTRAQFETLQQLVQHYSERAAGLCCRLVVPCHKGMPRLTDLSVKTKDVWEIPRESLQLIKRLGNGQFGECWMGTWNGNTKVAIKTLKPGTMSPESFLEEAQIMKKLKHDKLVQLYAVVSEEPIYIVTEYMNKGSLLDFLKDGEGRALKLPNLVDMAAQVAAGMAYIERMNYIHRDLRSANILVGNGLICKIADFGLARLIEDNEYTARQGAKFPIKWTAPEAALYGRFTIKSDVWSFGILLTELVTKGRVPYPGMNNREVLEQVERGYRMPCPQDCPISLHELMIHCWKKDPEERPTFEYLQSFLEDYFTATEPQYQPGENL
The subject of test [4] is COS-7. The test is described as follows: Inhibition of EGF-stimulated ERK1 phosphorylation in serum starved african green monkey COS7 cells at 10 µM by Western blot. The settings on record: Chlorocebus aethiops. On the technique in general: A western blot detects proteins with antibodies after separation by electrophoresis.
The subject of test [5] is COS-7. The test is described as follows: Inhibition of EGF-stimulated ERK2 phosphorylation in serum starved african green monkey COS7 cells at 10 µM by Western blot. Particulars: Chlorocebus aethiops.
Test [6] in a line: Inhibition of EGF-stimulated RSK2 Ser386 autophosphorylation in serum starved african green monkey COS7 cells by immunoprecipitation and Western blot. Particulars: cos-7. The test is classed as cell-based, Chlorocebus aethiops. In short, it runs like this: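 COS-7 cells serum-deprived 20 h, exposed to a range of inhibitor concentrations, then stimulated with EGF (1 ng/mL) for 10 min. Endogenous RSK2 immunoprecipitated and blotted for phospho-Ser386 and total RSK2. EC50 taken from the concentration series.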

The test system of test [7] is Ribosomal protein S6 kinase alpha-5 (Homo sapiens), O75582 [M498T]. The test is described as follows: Inhibition of MSK1 M498T mutant phosphorylation expressed in serum starved african green monkey COS7 cells by Western blot. The format is cell-based. Particulars: COS-7. An outline of the steps: as §1
Ribosomal protein S6 kinase alpha-5 (Homo sapiens), O75582 [M498T], sequence (O75582 whole entry M498T): as the sequence (O75582 whole entry, looked up) above, with M498T counted along it
Test [8] deals with NIH3T3. Description: Reversion of Rous sarcoma virus wild type V-src-dependent cell morphology in mouse NIH-3T3 cells assessed as cells acquiring actin stress fibres at 1 uM after 16 hrs by phalloidin-FITC and DAPI staining. The format is cell-based.
Test [9] has as its system NIH3T3. Description: Inhibition of Rous sarcoma virus wild type V-src expressed in mouse NIH-3T3 cells assessed as reduction in steady-state phosphotyrosine level preincubated for 1 hr by Western blot. The test is classed as cell-based.
Test [10] concerns Tyrosine-protein kinase transforming protein Src (Avian leukosis virus RSA (RSV-SRA) (Rous sarcoma virus (strainSchmidt-Ruppin A))), P00524 [V281C]. Description: Reversion of Rous sarcoma virus V-src V281C mutant-dependent cell morphology in mouse NIH-3T3 cells assessed as cells acquiring actin stress fibres at 1 uM after 16 hrs by phalloidin-FITC and DAPI staining. The format is cell-based. The settings on record: NIH3T3.

Test [11] shares this test system. Description: Inhibition of Rous sarcoma virus V-src V281C mutant expressed in mouse NIH-3T3 cells assessed as reduction in steady-state phosphotyrosine level preincubated for 1 hr by Western blot. The format is cell-based. The settings on record: NIH3T3.
The target in test [12] is T1, Ribosomal protein S6 kinase alpha-3 (Homo sapiens, UniProt P51812). Description: Inhibition of RSK2 C-terminal kinase domain expressed in Escherichia coli preincubated for 30 mins. In short, it runs like this: (§2)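 His6-tagged RSK2 CTDs (WT or mutant) expressed in E. coli, activated with bacterially expressed His6-ERK2 plus ATP. Enzyme at 1 nM pretreated with inhibitor for 30 min, then assayed with 0.1 mM ATP and 0.1 mM "CTD-tide" peptide substrate.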
T1 sequence (P51812 whole entry, the tested form may be a part): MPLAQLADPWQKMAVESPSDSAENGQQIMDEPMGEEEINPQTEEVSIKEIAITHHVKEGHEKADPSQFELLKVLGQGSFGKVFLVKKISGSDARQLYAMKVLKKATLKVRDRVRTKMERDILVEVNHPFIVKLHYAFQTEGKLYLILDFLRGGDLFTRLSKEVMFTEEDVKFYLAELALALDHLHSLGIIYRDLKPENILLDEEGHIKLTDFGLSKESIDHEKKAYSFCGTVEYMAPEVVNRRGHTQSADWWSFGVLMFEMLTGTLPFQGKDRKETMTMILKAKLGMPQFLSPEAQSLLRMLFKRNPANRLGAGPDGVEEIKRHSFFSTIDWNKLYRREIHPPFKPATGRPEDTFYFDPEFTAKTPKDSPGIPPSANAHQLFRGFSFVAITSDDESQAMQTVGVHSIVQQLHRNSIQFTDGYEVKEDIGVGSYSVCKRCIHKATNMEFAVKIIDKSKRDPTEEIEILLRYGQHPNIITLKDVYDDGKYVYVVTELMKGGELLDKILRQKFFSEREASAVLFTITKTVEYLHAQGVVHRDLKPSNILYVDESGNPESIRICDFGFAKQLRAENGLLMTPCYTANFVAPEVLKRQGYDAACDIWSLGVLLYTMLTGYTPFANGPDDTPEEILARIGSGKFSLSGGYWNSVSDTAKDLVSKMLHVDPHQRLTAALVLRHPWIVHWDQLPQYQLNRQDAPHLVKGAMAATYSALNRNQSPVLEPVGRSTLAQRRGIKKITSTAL

Test [13] concerns the target Ribosomal protein S6 kinase alpha-3 (Homo sapiens, UniProt P51812, C436V). Description: Inhibition of RSK2 C-terminal kinase domain C436V mutant expressed in Escherichia coli preincubated for 30 mins. In short, it runs like this: as §2
The target of test [14] is Ribosomal protein S6 kinase alpha-3 (Homo sapiens, UniProt P51812, T493M). The test is described as follows: Inhibition of RSK2 C-terminal kinase domain T493M mutant expressed in Escherichia coli preincubated for 30 mins. In short, it runs like this: as §2
Ribosomal protein S6 kinase alpha-3 (Homo sapiens, UniProt P51812, T493M), sequence (P51812 whole entry T493M, the tested form may be a part): as the sequence (P51812 whole entry, the tested form may be a part) above, with T493M counted along it
The target in test [15] is Ribosomal protein S6 kinase alpha-1 (Homo sapiens) (UniProt Q15418). Description: Binding affinity to RSK1 in HEK293 cells assessed as protein labeling at 1 µM preincubated for 1 hr by immunodepletion method.
Ribosomal protein S6 kinase alpha-1 (Homo sapiens), sequence (Q15418 whole entry, the tested form may be a part): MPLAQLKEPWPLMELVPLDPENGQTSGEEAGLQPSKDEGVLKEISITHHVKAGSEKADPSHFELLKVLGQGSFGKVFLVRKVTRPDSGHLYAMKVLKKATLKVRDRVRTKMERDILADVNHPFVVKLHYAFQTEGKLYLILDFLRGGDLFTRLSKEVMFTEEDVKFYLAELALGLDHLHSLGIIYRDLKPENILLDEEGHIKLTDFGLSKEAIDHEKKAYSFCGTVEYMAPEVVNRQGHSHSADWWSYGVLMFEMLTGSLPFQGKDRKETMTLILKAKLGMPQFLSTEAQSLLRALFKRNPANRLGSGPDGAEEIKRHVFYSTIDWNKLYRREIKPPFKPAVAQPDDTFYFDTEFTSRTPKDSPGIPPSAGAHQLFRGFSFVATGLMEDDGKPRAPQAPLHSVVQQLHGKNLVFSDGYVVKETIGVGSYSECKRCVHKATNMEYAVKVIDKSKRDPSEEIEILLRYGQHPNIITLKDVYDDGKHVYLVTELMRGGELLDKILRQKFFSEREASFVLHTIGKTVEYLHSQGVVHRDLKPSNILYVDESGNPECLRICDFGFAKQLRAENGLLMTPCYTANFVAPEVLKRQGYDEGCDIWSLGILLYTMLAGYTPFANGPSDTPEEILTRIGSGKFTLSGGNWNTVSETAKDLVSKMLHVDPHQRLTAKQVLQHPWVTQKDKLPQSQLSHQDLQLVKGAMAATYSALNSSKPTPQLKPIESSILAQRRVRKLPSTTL
The subject of test [16] is Ribosomal protein S6 kinase alpha-3 (Homo sapiens), P51812 [T493M]. The test is described as follows: Binding affinity to RSK2 T493M mutant at 1 uM preincubated for 1 hr by denaturing gel electrophoresis and Western blot. An outline of the steps: (§3)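 His6-tagged RSK2 C-terminal kinase domains (WT or mutant) exposed to 1 μM biotin-fmk for 1 hour in the presence of His6-ERK2. Proteins resolved by SDS-PAGE. Western blot probed with streptavidin-HRP for covalent label and anti-His6 for total protein.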

The target in test [17] is Ribosomal protein S6 kinase alpha-1 (Homo sapiens) (UniProt Q15418). The test is described as follows: Binding affinity to RSK1 in HEK293 cells assessed as protein labeling at 1 µM preincubated for 1 hr by enhanced chemiluminescence detection.
Test [18] addresses T1, Ribosomal protein S6 kinase alpha-3. The test is described as follows: Binding affinity to wild type RSK2 at 1 uM preincubated for 1 hr by denaturing gel electrophoresis and Western blot. An outline of the steps: as §3
For test [19] the target is unchanged. The test is described as follows: Binding affinity to RSK2 in HEK293 cells assessed as protein labeling at 1 µM preincubated for 1 hr by immunodepletion method.
Test [20] deals with Ribosomal protein S6 kinase alpha-3 (Homo sapiens), P51812 [C436V]. The test is described as follows: Binding affinity to RSK2 C436V mutant at 1 uM preincubated for 1 hr by denaturing gel electrophoresis and Western blot. An outline of the steps:
as §3

Test [21] has as its target T1, Ribosomal protein S6 kinase alpha-3. Description: Binding affinity to RSK2 in HEK293 cells assessed as protein labeling at 1 µM preincubated for 1 hr by enhanced chemiluminescence detection.

The source made the active and inactive calls. No cut-off for these calls is given here.

Ribosomal protein S6 kinase alpha-3 (Homo sapiens), P51812 [T493M], sequence (P51812 whole entry T493M, the tested form may be a part): as the sequence (P51812 whole entry, the tested form may be a part) above, with T493M counted along it
Ribosomal protein S6 kinase alpha-3 (Homo sapiens), P51812 [C436V], sequence (P51812 whole entry C436V): as the sequence (P51812 whole entry, the tested form may be a part) above, with C436V counted along it
Ribosomal protein S6 kinase alpha-3 (Homo sapiens, UniProt P51812, C436V), sequence (P51812 whole entry C436V, the tested form may be a part): as the sequence (P51812 whole entry, the tested form may be a part) above, with C436V counted along it

In the case of `Cc1ccc(-c2c(C(=O)CF)n(CCCO)c3ncnc(N)c23)cc1`, the outcome (in test [1]; in the test on NIH3T3 [2]; with COS-7 [4]; in the test with COS-7 [5]) was inactive. The compound also showed an IC50 in [3] of 1 nM. The same compound yielded an EC50 in [6] of 200 nM. The outcome in test [7] was Active.

Take `Cc1ccc(-c2c(C(=O)CCl)n(CCCO)c3ncnc(N)c23)cc1`: the Activity in the test with NIH3T3 [8] was found to be 75%; in [10], 2%. In [3], this compound yielded an IC50 of 100 nM. In addition, in the test with NIH3T3 [9], the outcome was inactive. Moreover, the result in test [11] was Active.

As to `Cc1ccc(-c2cn(CCCO)c3ncnc(N)c23)cc1`, the IC50 in [12] was 1200 nM; in test [13] it was 430 nM; in test [14], more than 30000 nM.

Take `Cc1ccc(-c2c(C(=O)CF)n(CCCOC(=O)NCCCCNC(=O)CCCC[C@@H]3SC[C@H]4NC(=O)N[C@@H]34)c3ncnc(N)c23)cc1`: the result in test [15], in [17], in test [18], in [19] and in test [21] was Active. Moreover, the result in test [16] and in test [20] was inactive.
